Screens (PubChem)
This is a sample that favours compounds with a hit; in the whole collection about 2.2% have one here.
NR2E3 ag-1: agonists of human nuclear receptor NR2E3. Q9Y5X4. GST-NR2E3/biotin-RetCOR TR-FRET, 1536-well. inhibition of corepressor binding, % at 4.78 µM. actives 0.12% (n = 320,000);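 active means percent inhibition above the cutoff of mean plus 3 SD of all tested compounds, set per screening campaign, cut at about 20% in these data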;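 further: 0% = DMSO wells and 100% = biotin wells as full block of FRET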
Target sequence (Q9Y5X4 whole entry, looked up): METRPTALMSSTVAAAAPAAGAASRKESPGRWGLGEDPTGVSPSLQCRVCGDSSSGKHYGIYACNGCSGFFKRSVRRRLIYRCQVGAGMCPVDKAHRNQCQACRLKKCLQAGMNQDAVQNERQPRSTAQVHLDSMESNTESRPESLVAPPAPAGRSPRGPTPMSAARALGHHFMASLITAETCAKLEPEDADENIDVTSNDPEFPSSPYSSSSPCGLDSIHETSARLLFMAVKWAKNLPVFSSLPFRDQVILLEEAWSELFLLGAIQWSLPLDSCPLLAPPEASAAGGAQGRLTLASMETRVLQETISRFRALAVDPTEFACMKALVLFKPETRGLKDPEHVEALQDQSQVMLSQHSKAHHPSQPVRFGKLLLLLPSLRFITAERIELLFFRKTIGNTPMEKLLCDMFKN
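Material – GST-tagged NR2E3 plus biotinylated RetCOR corepressor · Quantity – NR2E3 fusion 1.35 nM · Times – 5 h incubation at 4 °C · Medium – pH 7.5 Tris-based buffer · Technique – TR-FRET, Eu(K)-anti-GST donor, streptavidin-D2 acceptor, ex 340, em 617/671 nm · Benchmarks – high control biotin, low control 0.6% DMSO · Format – 1536-well plates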
Jurkat NFkB inh: lowers PMA/ionomycin-induced NF-kB signal in Jurkat cells. PMA/ionomycin-induced NF-kB luciferase reporter, luminescence. inhibition, % at 4 µM. actives 0.53% (n = 330,000). AID 435003; in the data active means inhibition above about 50%
NR2E3 ag-2: activates human NR2E3 receptor; AID 602229; CHO-S Gal4-NCOR/VP16-NR2E3 two-hybrid, luciferase; inhibition of corepressor binding, % at 3.98 µM; actives 0.35% (n = 360,000); Q9Y5X4;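 active means inhibition above the mean of all tested compounds plus 3 SD, cut at about 70% in these data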;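 further: 0% = DMSO with NR2E3 transfected cells and 100% = cells lacking NR2E3 construct; higher means lower luciferase signal from less NR2E3 corepressor binding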
FGF22 binding: binders of recombinant human FGF22 by thermal shift; SYPRO orange fluorescence; percent of sucrose octasulfate shift, DMSO zero; activity (Tm shift, normalised), % at 9.99 µM; actives 1.5% (n = 340,000); AID 651658;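 active means mean Tm shift, scaled 0 neutral to 100 positive control, at about 1.3% or above, every replicate too, limit read from the data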
Target sequence (Q9HCT0 whole entry, looked up): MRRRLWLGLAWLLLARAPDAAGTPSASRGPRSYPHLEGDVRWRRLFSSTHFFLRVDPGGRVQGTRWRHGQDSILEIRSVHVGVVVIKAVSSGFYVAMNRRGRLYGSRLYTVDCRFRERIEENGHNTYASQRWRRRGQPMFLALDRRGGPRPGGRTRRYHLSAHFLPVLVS
miR-122 sensor: miR-122 inhibition in Huh7 cells; Huh7 miR-122 Renilla luciferase sensor, 48 h; neutral wells = 0, positive control = 100; activation (reporter increase), % at 12.5 µM; actives 0.3% (n = 340,000); AID 602342;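 active means mean replicate activation score at least 90 and every replicate individually at or above 90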;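 further: higher luciferase means less miR-122 activity so hits act as miR-122 inhibitors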
697 NFkB inh: inhibitors of the PMA/ionomycin-induced NF-kB reporter in 697 B cells; 697 B-cell NF-kB luciferase reporter, 16 h; inhibition, % at 4 µM; actives 0.33% (n = 330,000); AID 435022; in the data active means inhibition above about 35%
NR2E3 ag conf: NR2E3 agonism confirmed in two-hybrid assay. shares compounds with NR2E3 ag-2. CHO-S mammalian two-hybrid NR2E3-NCOR, luciferase luminescence. inhibition, % at 3.98 µM. actives 51% (n = 2,300). AID 624378;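 active means average inhibition above a cutoff equal to the mean inhibition of all tested compounds plus one SD, cut at about 70% in these data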;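 further: 0% = DMSO in NR2E3 cells and 100% = DMSO in cells lacking NR2E3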
VP16 counter: reduces GAL4-VP16 reporter signal in NR2E3 counterscreen | shares compounds with NR2E3 ag-2 | CHO-S GAL4-VP16 luciferase reporter, luminescence | inhibition, % at 3.98 µM | actives 29% (n = 2,300);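 active means mean inhibition above a cutoff equal to the average over all tested compounds plus one standard deviation, cut at about 70% in these data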;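 further: luciferase from a UAS reporter driven by GAL4-VP16 transactivation; 0% = DMSO with VP16-transfected cells and 100% = DMSO with cells lacking VP16; higher means less reporter light so more repression of VP16 activity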
* hit, by the source's call; . = not tested or not shown; [ ] = another dose, or the depositor's remark.

SMILES | NR2E3 ag-1 | Jurkat NFkB inh | NR2E3 ag-2 | FGF22 binding | miR-122 sensor | 697 NFkB inh | NR2E3 ag conf | VP16 counter
COc1cccc(C2c3[nH]c4ccccc4c3CCN2C(=O)c2ccccc2F)c1OC (centres undefined) | -3 | -17 | 7 | 0 | -2 | -10 | . | .
Cc1noc(C)c1NC(=O)Nc1ccc2c(c1)C(=O)N([C@H](C)CO)C[C@@H](C)[C@@H](CN(C)S(=O)(=O)c1ccc(F)cc1)O2 | . | . | . | 0 | 19[16.7 µM] | . | . | .
Cc1nc2ccccc2cc1OCc1ccc(Cl)cc1 | 2 | 24 | 78* | . | -22 | -17 | 92* | 73*
CCc1ccc([C@@H]2CC=C(C(=O)O)[C@H](c3ccc(Cl)cc3)N2S(=O)(=O)c2ccc(C)cc2)cc1 | 4 | -1 | 76* | 1 | . | 29 | 56 | 40
COc1ccc(C(=O)C2CCCN(S(=O)(=O)c3ccc(C(C)=O)cc3)C2)c(C)c1 (centres undefined) | -2 | 7 | 83* | 0 | 5 | -34 | 67 | 63
CC(C)CC#Cc1ccc2c(c1)O[C@H](CN(C)C(=O)c1ccccn1)[C@@H](C)CN([C@@H](C)CO)S2(=O)=O | . | . | . | 0 | 59[16.7 µM] | . | . | .
CN(Cc1cccc2ccccc12)C(=O)c1cc(COc2c(F)cccc2F)on1 | -3 | 1 | -40 | 0 | 8 | -3 | . | .
Cc1ccc(NNC(=O)C(=O)N2CCCCC2)cc1 | 2 | 24 | 57 | 1 | . | 16 | 37 | 24
CCc1nnc(NS(=O)(=O)c2ccc(NC(=O)c3ccccc3OC)cc2)s1 | -1 | 21 | 0 | 0 | -6 | 6 | . | .
CC(=O)Nc1ccc(SCC(=O)c2cc(C)n(-c3ccccc3)c2C)cc1 | 0 | -27 | 56 | . | -4 | -90 | 64 | -8
CS(=O)(=O)N(Cc1ccc(Cl)cc1)c1ccc(C(=O)NCC2CCCO2)cc1 (centres undefined) | -1 | -11 | 3 | 0 | -1 | 13 | . | .
Cc1ccc(NC(=O)C(C)c2cccc(C(=O)c3ccccc3)c2)cc1O (centres undefined) | 1 | 24 | 65 | 0 | . | -11 | 95* | 80*
COc1ccc(C(=O)c2sc(Nc3ccccc3)nc2N)cc1OC | -2 | 12 | 102* | 0 | 19 | -34 | 80* | 62
O=C(O)c1ccc(S(=O)(=O)/N=C2\C=C(Nc3ccccc3F)C(=O)c3ccccc32)cc1 | 9 | -56 | 104* | 0 | -1 | -71 | 100* | 47
Cc1ccc(CNS(=O)(=O)c2ccc(-c3cnc(C4CC4)o3)cc2)cc1 | 1 | -6 | 70* | 0 | . | -17 | 55 | 35
C[C@@H]1CN([C@@H](C)CO)C(=O)c2cc(NC(=O)CCCN(C)C)ccc2O[C@@H]1CN(C)C | . | . | . | 0 | 10[16.7 µM] | . | . | .
O=C(Nc1ccc2c(c1)OCCO2)C(c1ccnc2ccccc12)N1CCN(c2ccc(C(F)(F)F)cn2)CC1 (centres undefined) | . | . | 58 | 0 | 2 | . | 29 | 2
CC(=NNC(=S)N1CCN(c2ccccn2)CC1)c1nccs1 | . | . | 90* | . | . | . | 42 | 46
O=C(c1ccco1)N1CCN(S(=O)(=O)c2ccc(Oc3ccccc3)cc2)CC1 | 1 | 27 | 49 | 0 | -6 | 5 | 48 | 66
CC(=O)CSc1nnc(-c2ccc3c(c2)OCO3)o1 | 1 | -34 | -120 | . | 4 | -8 | . | .
CC(C)C[C@@H](CN1CCC[C@@H]1CN1C(=S)NC[C@@H]1Cc1ccc(O)cc1)N1C[C@H](Cc2ccc(O)cc2)N(CC2CCCCC2)C1=S | . | . | 54 | 0 | -4 | . | 14 | 19
Cc1nc2ccc(NS(=O)(=O)c3ccc4c(c3)OCCO4)cc2s1 | -4 | 14 | 94* | . | 48 | -5 | 97* | 91*
Nc1ncnc2c(C3OC(CO)C(O)C3O)c[nH]c12 (centres undefined) | . | . | 103* | . | . | . | 101* | 99*
CCCOC(=O)c1ccc(OCC(O)Cn2c(C)nc3ccccc32)cc1 (centres undefined) | . | 16 | 62 | 0 | -4 | -47 | 65 | 70
CC(C)c1ccc(-c2nc3ccccc3s2)cc1 | 3 | 45 | 88* | 0 | . | -31 | 71* | 58
SMILES | NR2E3 ag-1 | Jurkat NFkB inh | NR2E3 ag-2 | FGF22 binding | miR-122 sensor | 697 NFkB inh | NR2E3 ag conf | VP16 counter
O=C(N[C@H]1CC[C@@H](CCNC(=O)C2CCC2)O[C@@H]1CO)c1ccccn1 | . | . | . | 0 | . | . | . | .
COc1cc(NC(=O)CNC(=O)Cn2c(C)cc3ccccc3c2=O)cc(OC)c1OC | 3 | 6 | -36 | 0 | 7 | 4 | . | .
CC(C)CC(=O)Nc1cccc(-c2nc3ncccc3o2)c1 | -1 | -29 | 2 | 0 | 6 | -19 | . | .
C[C@@H]1CN([C@@H](C)CO)C(=O)c2cccc(NS(=O)(=O)c3ccccc3)c2O[C@H]1CN(C)C(=O)Nc1ccc2c(c1)OCO2 | . | . | . | 0 | -1[16.7 µM] | . | . | .
O=C(Cc1ccccc1)NCC1CCCO1 (centres undefined) | 1 | -2 | 12 | . | -2 | -3 | . | .
O=c1c2ccccc2sn1-c1ccc(Cl)cc1 | . | . | 55 | 0 | 4 | . | -47 | -122
COc1ccc2c(CC(=O)Nc3ncc(C)s3)coc2c1 | 7 | -54 | 62 | 0 | . | -40 | 96* | -67
O=C(COc1ccccc1-c1ccccc1)NN=C1CCCC1 | 0 | 2 | 50 | 0 | . | -8 | 4 | -7
COc1ccc(S(=O)(=O)N(C)C[C@@H]2Oc3ccc(N(C)C)cc3CC(=O)N([C@H](C)CO)C[C@@H]2C)cc1 | . | . | . | -2 | 0[16.7 µM] | . | . | .
Nc1nc(-c2ccccn2)nc(N)c1Cc1c(F)cccc1Cl | -2 | -17 | 86* | . | -3 | -10 | 98* | 23
Cc1ccc(S(=O)(=O)Nc2ccc3c(c2)C(=O)N([C@@H](C)CO)C[C@@H](C)[C@@H](CN(C)Cc2ccccc2)OCCCC[C@@H](C)O3)cc1 | . | . | . | 0 | -19[16.7 µM] | . | . | .
C[C@@H](O)C#Cc1ccc2c(c1)O[C@@H](CN(C)Cc1ccccn1)[C@@H](C)CN([C@@H](C)CO)S2(=O)=O | . | . | . | 0 | -6[16.7 µM] | . | . | .
Cc1sc2ncn(CCn3cnc4sc(C)c(C)c4c3=O)c(=O)c2c1C | 3 | 0 | 55 | . | -4 | -7 | 68 | 52
O=C(O)C[C@@H]1C[C@@H]2c3cc(NC(=O)C4CCC4)ccc3O[C@@H]2[C@@H](CO)O1 | . | . | . | 0 | 10[16.7 µM] | . | . | .
CCOc1ccc(S(=O)(=O)n2cnc3cc(C)c(C)cc32)cc1 | 1 | 13 | 66 | 0 | -2 | -3 | 83* | 76*
Cc1ccc2ccc3ccc(C)nc3c2n1 | 3 | -1 | 92* | 0 | 3 | -3 | 40 | 28
Cc1cccc(N2CCN(C(=O)CSCc3c(C)noc3C)CC2)c1C | 0 | 21 | 68 | . | -16 | -29 | 87* | 68
Cc1nc(NCCc2ccc(S(N)(=O)=O)cc2)c2c(C)c(C)sc2n1 | -3 | 8 | 66 | . | 4 | -26 | 73* | 65
